# This is a sample that favours compounds with a hit; in the whole collection about 3.8% have one here.
# rCAG binder = binders of r(CAG) RNA repeats, primary screen, biochemical, fluorescence; r(CAG) RNA repeat, TO-PRO-1 dye displacement fluorescence; inhibition, % at 3 µM; actives 1.3% (n = 370,000); AID 651821, 2012;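 active = inhibition above the plate cutoff, the mean of all test compounds on that plate plus 3 SD, cut at about 35% in these data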;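 also: 0% = DMSO alone and 100% = 100 µM mitoxantrone as full dye displacement; higher means more dye released from RNA so lower well fluorescence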
# Exocytosis inh = LAMP-1 surface exposure blockers, TALL-104 cells – cell-based, flow cytometry, MLPCN library, primary screen; inhibition, % at 10 µM; actives 0.66% (n = 360,000); TALL-104 LAMP-1 surface exposure; cells stimulated with thapsigargin and PMA;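 active = inhibition above about 55%, limit read from the data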
# Beta2AR agonist = beta2AR agonists driving receptor internalization, primary screen, cell-based, FAP fluorogen, flow cytometry. Beta-2 adrenergic receptor (Homo sapiens), P07550. Am2.2-beta2AR cells. response, % (test concentration not listed). actives 0.43% (n = 340,000);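 active = response above a set limit, near 3 SD of response in nonfluorescent compounds, cut at about 42% in these data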
# Target sequence (P07550 whole entry, looked up): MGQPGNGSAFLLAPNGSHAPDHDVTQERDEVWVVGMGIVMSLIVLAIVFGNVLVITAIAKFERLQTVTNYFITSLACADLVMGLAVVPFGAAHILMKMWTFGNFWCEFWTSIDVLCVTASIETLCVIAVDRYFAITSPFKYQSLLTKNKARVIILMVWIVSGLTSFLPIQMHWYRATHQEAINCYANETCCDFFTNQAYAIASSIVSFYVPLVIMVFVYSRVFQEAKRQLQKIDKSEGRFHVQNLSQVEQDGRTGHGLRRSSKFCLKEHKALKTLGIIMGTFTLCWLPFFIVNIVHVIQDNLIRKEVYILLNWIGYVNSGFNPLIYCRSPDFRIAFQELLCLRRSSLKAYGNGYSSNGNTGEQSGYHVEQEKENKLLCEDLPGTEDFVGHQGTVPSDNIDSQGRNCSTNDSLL
# V-ATPase pH = regulators of yeast V-ATPase proton pumping, primary screen, pHLuorin cytosolic pH fluorescence | S. cerevisiae | response, % at 10 µM | actives 0.37% (n = 350,000) | AID 504577, 2011; in the data active = response mostly above about 7.3%, no sharp cut-off; inactive = mostly below about 5.4%; also: actives read high
# T cell modulator = modulators of CD8 T cell-vesicle binding, primary screen, mouse 2C CD8+ T cells, flow cytometry; 2C CD8+ T cell-vesicle binding; hits give low values; response (vesicle binding), % at 7 µM; actives 0.068% (n = 330,000); AID 2052, 2009;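 active = response, share of CD8 T cells binding vesicles, and their 90th percentile fluorescence all below set limits, cut at about 80% in these data, passing the limit was not always enough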;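 also: values below 100% mean blocked vesicle binding to the CD8+ T cells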
#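 Read-out – percent CD8+ FL2 mean versus row control · System – murine 2C transgenic CD8+ T lymphocytes · Times – 1.5 h cell–vesicle binding at 37 °C, then 20 min icy labelling · Control set – naked vesicles low, QL9 vesicles with vehicle high · Detection – cytometric PE anti-B7-1 and Alexa647 anti-CD8 signals after 1% paraformaldehyde fixation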
# MPTP block = mitochondrial permeability transition pore inhibitors, primary screen, biochemical, isolated mouse mitochondria, absorbance; Ca2+ swelling absorbance, 30 min; actives 1.4% (n = 360,000); inhibition, % at 10 µM; AID 602449, 2012;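 active = inhibition of 50% or more, scaled per plate between neutral and stimulator controls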;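 also: 0% = DMSO wells given calcium and 100% = 1 mM EGTA wells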
# rCAG binder conf = small molecules binding CAG repeat RNA – biochemical, fluorescence, confirmation; shares compounds with rCAG binder; actives 70% (n = 4,300); AID 652065, 2013; inhibition, % at 3 µM; r(CAG) RNA repeat, TO-PRO-1 dye displacement fluorescence;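 active = inhibition above a per-plate cutoff, the mean inhibition of sample wells plus 3 SD, cut at about 35% in these data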;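 also: loss of TO-PRO-1 fluorescence as compound displaces dye from 1x1 AA loop RNA; 0% = DMSO only wells and 100% = 100 µM mitoxantrone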
# dCAG dye counter = displacement of TO-PRO-1 from CAG DNA duplex, counter-screen for rCAG RNA repeat binder project, biochemical, fluorescence, TO-PRO-1 dye, d(CAG) DNA oligo | d(CAG) DNA oligo TO-PRO-1 dye displacement | inhibition, % at 3 µM | actives 94% (n = 4,300) | shares compounds with rCAG binder;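 active = inhibition above its plate's cutoff, the mean test-well inhibition plus 3 SD, cut at about 4.8% in these data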;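 also: 0% = DNA dye mix with DMSO and 100% = 100 µM mitoxantrone; hits displace the dye from DNA and so lower well fluorescence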
# dCAG dye DR = inhibitors of DNA CAG/GTC TO-PRO-1 complex, dose response, counter-screen for rCAG RNA repeat binder project, biochemical, fluorescence, TO-PRO-1 dye; shares compounds with rCAG binder; DNA CAG/GTC duplex TO-PRO-1 dye displacement fluorescence; IC50, µM; actives 20% (n = 250); AID 686960, 2013; in the data active = IC50 below about 10 µM
# * hit, by the source's call; i = inactive; nt = no result given.
SMILES,rCAG binder,Exocytosis inh,Beta2AR agonist,V-ATPase pH,T cell modulator,MPTP block,rCAG binder conf,dCAG dye counter,others
CC[C@@H](CCCc1ccc(OC)cc1)CCC(=O)N(c1ccccc1)c1ccccc1,5,nt,nt,nt,nt,nt,nt,nt,
O=C1CC2c3cc(Br)ccc3CCN2C(=O)CN1Cc1ccccc1 (stereo not drawn),0,nt,nt,nt,nt,nt,nt,nt,
O=C(NCCN1CCC(n2c(=O)[nH]c3cc(Cl)ccc32)CC1)c1ccc(F)cc1,-1,nt,nt,nt,nt,nt,nt,nt,
COc1ccc(OC)c(NC(=O)Cc2nn(C)c(=O)c3ccccc23)c1,-2,-2,2,3,186,11,nt,nt,
c1ccc(CNC2CCC23CCC(c2ccccc2)CC3)cc1 (stereo not drawn),-1,nt,nt,nt,nt,nt,nt,nt,
Cc1ccc(S(=O)(=O)N2[C@@H](c3ccc(Cl)cc3)C(C(=O)O)=CC[C@H]2c2ccc(C(C)C)cc2)cc1,83*,-3,-7,3,620,0,89*,61*,
O=C(Nc1cccc(Oc2ccc(C(=O)O)c(C(=O)O)c2)c1)c1ccc(-c2ccccc2)cc1,58*,0,0,3,331,-1,53*,19*,
NC(COCc1ccccc1)c1csc(NC(=O)Nc2cccc(Cl)c2)n1 (stereo not drawn),48*,5,nt,nt,nt,4,24,5.5*,
COC(=O)C1CN(C2CCCC2)CCS(=O)(=O)N1Cc1cn(Cc2ccc(Cl)cc2)nn1 (stereo not drawn),-1,nt,nt,nt,nt,nt,nt,nt,
COc1cc(C(=O)NN=Cc2ccc(N(C)C)cc2)cc(OC)c1OC,5,-4,nt,3,nt,1,nt,nt,
COc1ccc(CN(C(=O)/C=C/C(=O)c2ccc(OC)cc2O)C(C(=O)NC2CCCCC2)c2ccncc2)cc1 (stereo not drawn),-1,7,1,0,871,1,nt,nt,
COc1cccc(/C=C2\CC3(OC(=O)C4CCCC4)CCCN2C3)c1 (stereo not drawn),-1,nt,nt,nt,nt,nt,nt,nt,
COC(=O)[C@]12C[C@H](CC(=O)NCc3cccs3)C(=O)N(Cc3ccc4c(c3)OCO4)C1=C[C@H](C(C)(C)C)O[C@@H]2C,3,nt,nt,nt,nt,nt,nt,nt,
CN(C)c1ccc2nc3ccc(=O)cc-3sc2c1,35*,1,nt,1,nt,5,31,12*,
Cc1cccc(N(CC(=O)N/N=C/c2ccc(C(=O)O)cc2)S(=O)(=O)c2ccccc2)c1C,49*,-3,0,2,315,3,33,11*,
CCCCOc1cccc(C(=O)NC(=S)Nc2ccc(Cl)c(C(=O)O)c2)c1,44*,13,-19,-1,291,1,49*,9.4*,dCAG dye DR=>30
CCCCCCCCNS(=O)(=O)/C=C/c1ccc(OC)cc1CNC(=O)OC(C)(C)C,-1,nt,nt,nt,nt,nt,nt,nt,
O=C(O)c1ccc(-n2cccc2/C=N\NC(=O)c2cc3cc(Br)ccc3o2)cc1,50*,-1,2,-4,192,2,46*,15*,
O=[N+]([O-])c1cncc2[nH]cnc12,3,nt,nt,nt,nt,nt,nt,nt,
CCSc1nc(-c2ccco2)ccc1C#N,56*,1,4,-5,387,-1,11,8.6*,
O=c1c(O)c(-c2cc(O)c(O)c(O)c2)oc2cc(O)cc(O)c12,47*,1,-1,2,556,6,56*,19*,dCAG dye DR=>30
COc1cc(/C=N/Nc2ccc(Cl)c(C(=O)O)c2)ccc1OC(=O)c1cccs1,54*,-7,-3,2,331,0,69*,30*,
COc1ccc(C2C(C(=O)Nc3ccc(F)cc3F)CCC(=O)N2c2ccc(OC)cc2)cc1 (stereo not drawn),1,nt,nt,nt,nt,nt,nt,nt,
CS/C(Nc1cc(Cl)ccc1Cl)=C(/C#N)C(=O)c1ccco1,47*,7,34,3,599,36,33,5.7*,
OCCC(N1CCOCC1)C(O)(c1ccccc1)c1ccccc1 (stereo not drawn),5,nt,nt,nt,nt,nt,nt,nt,
SMILES,rCAG binder,Exocytosis inh,Beta2AR agonist,V-ATPase pH,T cell modulator,MPTP block,rCAG binder conf,dCAG dye counter,others
O=C(O)c1ccccc1NS(=O)(=O)c1ccc(NNC(=S)Nc2ccc(OC(F)F)cc2)c([N+](=O)[O-])c1,101*,-1,-4,3,nt,-2,95*,80*,
COc1cc(/C=C2/SC(=S)N(CC(=O)O)C2=O)ccc1OC(=O)c1ccco1,41*,-8,7,1,373,6,46*,15*,
COc1cc(Br)cc(/C=C/c2ccc3cccc(O)c3n2)c1O,36*,-6,14,-4,237,8,28,13*,
O=C(O)CCCN1C(=O)/C(=C/C=C/c2ccco2)SC1=S,60*,-4,9,0,260,2,51*,19*,
COC(=O)CCC[C@H](C)[C@@H](NS(=O)(=O)c1ccc(C)cc1)C(C)(C)C,-2,nt,nt,nt,nt,nt,nt,nt,
COc1ccc(-c2nnc(SCC(=O)Nc3ccc(C(=O)O)cc3)n2-c2ccc(Cl)cc2)cc1,46*,6,18,1,196,1,50*,15*,
CCOc1ccc(C(=O)Oc2cc(C)[nH]c(=O)c2[N+](=O)[O-])cc1,74*,-3,11,3,i,-2,0,-1,
CCNC(=S)NNC(=O)c1cc(-c2ccc(OCC)cc2)nc2ccccc12,43*,5,-15,12,nt,2,48*,16*,
Cc1ccc(/C=C(\CCC(=O)O)c2nc3ccccc3s2)cc1[N+](=O)[O-],49*,-7,6,0,298,0,65*,25*,

# High-throughput results as filed in PubChem BioAssay.
